# Bioassay records deposited in PubChem BioAssay by Broad Institute.
# In the library only some 3.1% were active in any assay of this set; here they are far more common.
# HIV Env fusion: blocks HIV Env-driven cell-cell fusion; HeLa-JRFL Env/CEM21 cell fusion, luciferase; inhibition, % at 12.3 µM; actives 1.1% (n = 360,000);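 active = mean replicate inhibition score of at least 50 and every replicate individually at or above 50; inconclusive = only one of the two criteria met; inactive = mean below 50 and not all replicates reaching 50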;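 also: 0% = plate neutral controls and 100% = maraviroc near 300 nM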
# PGC1a acetyl inh: PGC1a acetylation modulation, inhibitor mode; actives 0.17% (n = 350,000); inhibition, % at 15.6 µM; U2OS PGC1a acetylation, AlphaScreen anti-acetyl-lysine; with virally co-expressed GCN5 acetyltransferase;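 active = every replicate shows inhibition of at least 40%; inconclusive = mean inhibition at least 40% but some replicate below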;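 also: 0% = neutral control wells and 100% = positive control wells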
# EWS-Fli block: EWS/Fli transcriptional activity inhibition; A673 NR0B1-luciferase reporter, viability-normalised; inhibition, % at 12.6 µM; actives 0.67% (n = 350,000);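 active = mean inhibition of at least 50% after viability correction, with every replicate also passing that limit; inconclusive = mean reaches 50% but only one of two replicates passes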;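 also: firefly luciferase signal divided by Alamar Blue viability fluorescence both relative to DMSO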
# FN deposition inh: fibronectin deposition inhibition | AH1F fibroblasts, Alexa488-fibronectin deposition fluorescence, overnight | inhibition, % at 12.6 µM | actives 0.086% (n = 350,000) | AID 743247;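 active = mean inhibition across replicates of 30% or more, regardless of how many single replicates reach that level; inconclusive = mean under 30% yet at least half of replicates reach 30%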;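 also: positive control wells lacked labelled fibronectin entirely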
#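 Test system: AH1F fibroblast monolayer depositing Alexa488-labelled fibronectin into matrix. Input: 10000 cells per well. Technique: fluorescence, ex 485 nm, em 525 nm. Buffer or medium: DMEM plus 2% serum, read in PBS. Timing: 1 h cell adhesion before compound, then overnight fibronectin incubation. Compound: single dose, pinned. Read-out basis: inhibition from reduced deposited-fibronectin fluorescence.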
# FGF22 binding: shifts melting point of recombinant human FGF22; actives 1.5% (n = 340,000); Q9HCT0; recombinant FGF22 thermal shift, SYPRO orange fluorescence; percent of sucrose octasulfate shift, DMSO zero; activity (Tm shift, normalised), % at 9.99 µM;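 active = mean Tm shift, scaled 0 neutral to 100 positive control, at about 1.3% or above, every replicate too, limit read from the data; inconclusive = no clear call, values can overlap the other calls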
# Target sequence (Q9HCT0 whole entry, looked up): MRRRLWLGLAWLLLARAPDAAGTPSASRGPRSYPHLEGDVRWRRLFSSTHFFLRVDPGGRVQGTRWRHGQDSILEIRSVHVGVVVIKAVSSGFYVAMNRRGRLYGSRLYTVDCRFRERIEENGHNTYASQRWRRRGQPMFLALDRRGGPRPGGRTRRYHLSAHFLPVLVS
# PAX8 reporter: inhibitors of PAX8 transcriptional activity in RMG-I cells; actives 1.2% (n = 360,000); RMG-I TPO-luciferase reporter, SteadyGlo, 24 h; AID 652154; inhibition, % at 12.6 µM;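 active = mean replicate inhibition at least 60% with every replicate also reaching 60%; inconclusive = only one of the two criteria is met; inactive = mean below 60% and not all replicates reaching 60%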;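 also: luciferase light reporting Pax8 driven TPO promoter activity; plate controls were median of neutral control wells for no effect and mitoxantrone controls for full effect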
# Starred values were filed as active, the others as inactive; ? = inconclusive; / = not tested or not shown; [ ] = another dose, or the depositor's remark.
SMILES,HIV Env fusion,PGC1a acetyl inh,EWS-Fli block,FN deposition inh,FGF22 binding,PAX8 reporter
CCc1ccc(OCC(=O)NC(NC(=S)Nc2ccc(Cl)cc2)C(Cl)(Cl)Cl)cc1 (stereo unspecified),/,/,19.3,-0.2,-0.2,81.8*
O=C(O)c1ccccc1SC1CC(=O)N(c2ccccc2)C1=O (stereo unspecified),-10.8,/,/,2.3,/,-10.8
CCOc1ccc(OCC)c(NC(=O)CN2CCN(c3cc(C)ccc3C)CC2)c1,60.5*,-9.7,/,12.3,/,/
CN(C)CCN(C(=O)/C=C/c1cccs1)c1nc2c(F)cc(F)cc2s1,-2.7,/,/,5.8,/,96.6*
C[C@@H]1CN([C@H](C)CO)C(=O)c2cc(-c3ccccc3)cnc2O[C@H]1CN(C)Cc1ccccc1,0.6[16.7 µM],-10.2,-0.6,-2.3,0.1,/
Cc1cccc(OCC(=O)N/N=C2/SCC(=O)N2Cc2ccco2)c1,-31.3,-3.1,11.5,-1.4,43.1*,7.1
Cc1cc(NC(=O)CSc2nc(-c3cccs3)cc(C(F)(F)F)n2)no1,/,-3.0,/,/,/,/
C[C@H]1CN([C@@H](C)CO)S(=O)(=O)c2ccc(-c3ccccc3)cc2O[C@H]1CN(C)Cc1ccccn1,-2.9[16.7 µM],-9.1,2.1,-15.3,-0.1,/
C[C@@H]1CN([C@H](C)CO)C(=O)c2c(c3ccccc3n2C)-c2ccccc2CO[C@@H]1CN(C)C(=O)N[C@H](C)c1ccccc1,-31.2[16.7 µM],-4.6,-0.3,-1.0,0.1,21.7
C[C@@H]1CN([C@H](C)CO)C(=O)c2cc(NC(=O)Nc3ccc(F)cc3)ccc2O[C@@H](C)CCCCO[C@H]1CN(C)S(=O)(=O)c1ccc(Cl)cc1,21.6[16.7 µM],-26.6,-15.3,11.3,0.2,76.1*
CC(=O)c1ccc(N=Nc2ccc(N(C)C)cc2)cc1,-487.2,-1.8,26.3,-5.4,0.2,-157.2
C[C@@H]1CCCCO[C@@H](CN(C)Cc2ccncc2)[C@H](C)CN([C@@H](C)CO)C(=O)c2cc(NC(=O)CCCN(C)C)ccc2O1,14.5[16.7 µM],12.3,-2.7,/,-0.2,-9.1
Cc1noc(C)c1COc1ccccc1C(=O)N1CCN(c2cccc(Cl)c2)CC1,-232.6,-8.4,33.1,-0.8,0.3,15.0
C[C@H](CO)N1C[C@H](C)[C@H](CN(C)C(=O)NC2CCCCC2)OCCCC[C@H](C)Oc2ccc(NC(=O)Nc3ccc(C(F)(F)F)cc3)cc2C1=O,-9.4[16.7 µM],1.3,6.1,/,-0.4,93.3*
C[C@H](CO)N1C[C@H](C)[C@@H](CN(C)S(=O)(=O)c2ccc(Cl)cc2)OCCCC[C@H](C)Oc2ccc(NS(=O)(=O)c3ccc(F)cc3)cc2C1=O,-1.9[16.7 µM],1.8,-0.6,2.3,0.4,84.2*
O=C(C[C@H]1CC[C@H]2[C@@H](COC[C@H](O)CN2C(=O)Nc2ccc(Cl)c(Cl)c2)O1)NCc1ccncc1,70.4*[16.7 µM],10.8,-25.6,-12.9,0.7,14.5
COc1ccc(NC(=O)N2CCCCN3[C@@H](CO)[C@@H](c4ccc(C#Cc5ccccc5)cc4)[C@@H]3C2)cc1,/,-44.0,1.1,/,-1.1,111.0*
O=C(NCc1ccccn1)[C@@H]1[C@@H](CO)[C@@H]2Cn3c(cccc3=O)[C@H]1N2CC1CCCCC1,/,-5.2,-1.4,/,0.1,-6.4
C[C@H]1CN([C@@H](C)CO)C(=O)c2cc(C3=CCCCC3)cnc2O[C@@H]1CN(C)Cc1ccccc1F,16.0[16.7 µM],-14.9,0.5,1.7,0.1,13.0
C[C@H]1CN([C@@H](C)CO)C(=O)c2cccc(NC(=O)c3nc4ccccc4s3)c2O[C@@H]1CN(C)S(=O)(=O)c1ccc(F)cc1,5.2[16.7 µM],2.6,12.5,/,0.0,13.3
O=C(O)CCS(=O)(=O)Cc1ccccc1Cl,/,4.3,2.3,/,0.1,/
Cc1cc(NC(=O)CS(=O)(=O)c2cn(Cc3cccc(C(F)(F)F)c3)c3ccccc23)no1,77.5*,6.6,11.6,-5.8,0.4,26.4
Cc1ccc(NC(=O)COC(=O)Cn2nc(-c3ccc(F)cc3)oc2=O)cc1C,9.1,-2.3,-0.1,-6.3,43.5*,6.1
COc1ccccc1CN1C(=O)CN(C2CCCCCC2)C(=O)C1c1ccc(F)cc1 (stereo unspecified),81.7*,-30.1,/,4.9,/,/
FC(F)(F)c1nc(-c2cccnc2)ncc1-c1nnnn1-c1ccccc1,-0.4,9.9,/,4.2,/,35.3
SMILES,HIV Env fusion,PGC1a acetyl inh,EWS-Fli block,FN deposition inh,FGF22 binding,PAX8 reporter
COc1nc(SCC(=O)Nc2ccccc2Cl)nc(N(C)C)n1,-1.6,2.3,-27.1,-4.5,0.0,14.1
COc1ccccc1-c1ccc2c(c1)C(C)(Cc1cccc(F)c1)C(=O)N2 (stereo unspecified),73.2*,/,7.2,-13.7,-0.1,5.1
COc1ccc(S(=O)(=O)Nc2ccc3c(c2)CC(=O)N([C@@H](C)CO)C[C@H](C)[C@H](CN(C)S(=O)(=O)c2cccs2)O3)cc1,80.0*[16.7 µM],2.4,13.0,-1.4,0.1,-25.5
Cc1ccc(S(=O)(=O)N(C)C[C@H]2Oc3c(NC(=O)Nc4ccc5c(c4)OCO5)cccc3C(=O)N([C@H](C)CO)C[C@@H]2C)cc1,-4.9[16.7 µM],7.2,0.3,/,0.1,1.0
C[C@@H]1CN([C@@H](C)CO)S(=O)(=O)c2ccc(C#C[C@@H](C)O)cc2O[C@@H]1CN(C)Cc1ccc(-c2ccccc2)cc1,/,-20.8,11.3,/,-0.7,77.0*
CC(=O)N1CCc2cc(N=NC3=C(O)CC(C)(C)CC3=O)ccc21,-17.2,/,-42.3,-9.8,43.0*,-150.1
C[C@H](CO)N1C[C@H](C)[C@@H](CN(C)S(=O)(=O)c2cccs2)Oc2ccc(NS(=O)(=O)c3cccs3)cc2CC1=O,-12.5[16.7 µM],5.0,8.9,/,/,25.7
Cc1ccc(S(=O)(=O)Nc2cccc3c2O[C@H](CN(C)Cc2ccccc2)[C@@H](C)CN([C@@H](C)CO)C3=O)cc1,-1.9[16.7 µM],-25.9,3.7,/,-0.1,-11.3
COc1ccccc1NC(=O)c1cccc(N2C(=O)C3C4C=CC(C4)C3C2=O)c1 (stereo unspecified),-1.7,-9.9,/,0.8,43.9*,-7.9
COC(=O)c1ccc(OC)c(CSc2nnc(COc3ccc(Cl)cc3)o2)c1,60.0*,0.7,/,-6.4,/,/
CCc1ccn2cc(-c3ccc4c(c3)OCO4)nc2c1,15.8,13.5,83.1*,-11.2,0.1,80.2*
CO[C@@H]1CN(C)C(=O)c2cc(NC(C)=O)ccc2OC[C@H](C)N(CCc2ccccc2)C[C@H]1C,/,5.8,3.0,-2.4,-0.3,/
CN(C)c1ccc2c(c1)[C@@H]1C[C@H](CC(=O)O)O[C@H](CO)[C@@H]1O2,-14.6[16.7 µM],3.5,0.0,/,-0.3,2.0
C[C@@H]1CCCCO[C@H](CN(C)C(=O)Nc2cccc3ccccc23)[C@H](C)CN([C@H](C)CO)C(=O)c2cc(NS(=O)(=O)c3ccccc3)ccc2O1,62.4*[16.7 µM],-7.8,19.4,-12.4,-0.6,35.9
O=C(Nc1nc(-c2ccccn2)cs1)c1ccccc1-n1cnnn1,13.1,43.0*,-2.6,3.5,41.2,59.2
COc1ccccc1-c1c(-c2ccc(O)cc2O)n[nH]c1C(F)(F)F,92.5*,14.1,7.9,-1.7,0.0,14.1
